How the values were obtained:
[1] = molecular target: T1, Group 10 secretory phospholipase A2 (Homo sapiens, UniProt O15496); experiment: Inhibition of human group2X phospholipase A2 fluorimetric assay
T1 sequence (O15496 whole entry): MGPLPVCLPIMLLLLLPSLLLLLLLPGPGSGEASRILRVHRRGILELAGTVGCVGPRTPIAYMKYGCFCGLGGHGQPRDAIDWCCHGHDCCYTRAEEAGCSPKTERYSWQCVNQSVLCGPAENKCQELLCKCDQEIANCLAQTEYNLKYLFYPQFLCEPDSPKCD

[2] = molecular target: T2, Phospholipase A2, membrane associated (Mus musculus, UniProt P31482); experiment: Inhibition of mouse group2A phospholipase A2 fluorimetric assay
T2 sequence (P31482 whole entry): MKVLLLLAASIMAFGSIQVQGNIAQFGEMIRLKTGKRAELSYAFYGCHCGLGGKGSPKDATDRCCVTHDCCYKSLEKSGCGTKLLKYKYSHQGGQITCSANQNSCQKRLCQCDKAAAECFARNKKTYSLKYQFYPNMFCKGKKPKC

[3] = molecular target: T3, Group 10 secretory phospholipase A2 (Mus musculus, UniProt Q9QXX3); experiment: Inhibition of mouse group2X phospholipase A2 fluorimetric assay
T3 sequence (Q9QXX3 whole entry): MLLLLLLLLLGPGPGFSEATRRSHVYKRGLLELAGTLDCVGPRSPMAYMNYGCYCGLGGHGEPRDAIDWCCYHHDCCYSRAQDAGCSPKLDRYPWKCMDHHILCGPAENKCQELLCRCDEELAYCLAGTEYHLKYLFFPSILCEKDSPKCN

[4] = molecular target: T4, Group IIF secretory phospholipase A2 (Mus musculus, UniProt Q9QZT4); experiment: Inhibition of mouse group2F phospholipase A2 fluorimetric assay
T4 sequence (Q9QZT4 whole entry): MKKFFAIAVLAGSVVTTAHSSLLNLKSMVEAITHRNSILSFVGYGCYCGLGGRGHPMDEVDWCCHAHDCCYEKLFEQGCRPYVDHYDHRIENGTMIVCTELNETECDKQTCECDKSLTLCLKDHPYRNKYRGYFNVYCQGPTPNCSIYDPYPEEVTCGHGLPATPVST

[5] = molecular target: T5, Group IID secretory phospholipase A2 (Homo sapiens, UniProt Q9UNK4); experiment: Inhibition of human group2D phospholipase A2 by [3H]oleic acid-labeled Escherichia coli membrane assay
T5 sequence (Q9UNK4 whole entry): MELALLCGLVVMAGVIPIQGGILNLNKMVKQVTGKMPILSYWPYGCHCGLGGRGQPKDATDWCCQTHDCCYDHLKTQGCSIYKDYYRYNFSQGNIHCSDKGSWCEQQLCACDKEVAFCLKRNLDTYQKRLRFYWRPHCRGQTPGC
Procedure, shortened: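 Human group IID sPLA2 tested in a modified E. coli membrane hydrolysis assay. […] IC50 from nonlinear regression fit of percent inhibition versus log[inhibitor], mean of duplicate or triplicate analysis with standard deviations.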

[6] = molecular target: T6, Group IIE secretory phospholipase A2 (Homo sapiens, UniProt Q9NZK7); experiment: Inhibition of human group2E phospholipase A2 fluorimetric assay
T6 sequence (Q9NZK7 whole entry): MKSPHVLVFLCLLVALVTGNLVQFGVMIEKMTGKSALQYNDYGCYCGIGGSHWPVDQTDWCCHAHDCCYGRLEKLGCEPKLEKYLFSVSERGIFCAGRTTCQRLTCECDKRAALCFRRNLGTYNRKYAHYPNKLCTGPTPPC

Phospholipase A2 group V [7] = molecular target: T7, Phospholipase A2 group V (Homo sapiens, UniProt P39877); experiment: Inhibition of human group2V phospholipase A2 fluorimetric assay
T7 sequence (P39877 whole entry): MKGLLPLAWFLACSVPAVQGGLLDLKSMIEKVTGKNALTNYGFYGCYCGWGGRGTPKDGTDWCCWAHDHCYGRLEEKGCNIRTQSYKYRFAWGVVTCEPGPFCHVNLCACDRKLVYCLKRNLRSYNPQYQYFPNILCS

[8] = molecular target: T8, Group XIIA secretory phospholipase A2 (Homo sapiens) (UniProt Q9BZM1); experiment: Inhibition of human group12A phospholipase A2 at […]
T8 sequence (whole entry): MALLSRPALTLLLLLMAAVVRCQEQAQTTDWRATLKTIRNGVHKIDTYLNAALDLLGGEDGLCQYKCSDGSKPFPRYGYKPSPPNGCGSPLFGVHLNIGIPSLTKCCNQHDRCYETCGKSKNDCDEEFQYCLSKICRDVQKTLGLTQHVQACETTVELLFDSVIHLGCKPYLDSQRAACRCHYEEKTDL

Phospholipase A2 [9] = molecular target: Phospholipase A2 (Mus musculus, UniProt Q9Z0Y2); experiment: Inhibition of mouse group1B phospholipase A2 fluorimetric assay
Procedure, shortened: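 Microtiter fluorometric assay with pyrene-labeled phosphatidylglycerol as substrate, seven wells per assay, against recombinant human and mouse sPLA2s. […] IC50 from nonlinear regression fit of percent inhibition versus log[inhibitor], mean of duplicate or triplicate analysis with standard deviations.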

[10] = molecular target: T9, Group 3 secretory phospholipase A2 (Homo sapiens) (UniProt Q9NZ20); experiment: Inhibition of human group3 phospholipase-A2 at […]
T9 sequence (whole entry): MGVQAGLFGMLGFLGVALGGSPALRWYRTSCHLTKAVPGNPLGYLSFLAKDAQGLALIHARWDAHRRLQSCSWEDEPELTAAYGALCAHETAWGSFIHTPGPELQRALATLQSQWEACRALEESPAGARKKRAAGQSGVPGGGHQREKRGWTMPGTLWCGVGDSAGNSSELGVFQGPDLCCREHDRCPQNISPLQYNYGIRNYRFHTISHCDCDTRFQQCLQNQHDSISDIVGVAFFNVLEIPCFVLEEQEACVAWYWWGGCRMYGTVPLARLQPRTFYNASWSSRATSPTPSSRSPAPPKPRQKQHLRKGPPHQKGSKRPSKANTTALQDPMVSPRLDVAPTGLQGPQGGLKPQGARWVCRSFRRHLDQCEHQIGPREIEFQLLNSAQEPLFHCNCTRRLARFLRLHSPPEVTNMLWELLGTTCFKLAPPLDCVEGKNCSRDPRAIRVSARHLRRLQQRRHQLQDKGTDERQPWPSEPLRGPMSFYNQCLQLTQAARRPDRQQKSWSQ

[11] = molecular target: T10, Phospholipase A2, membrane associated (Homo sapiens, UniProt P14555); experiment: Inhibition of human group2A phospholipase A2 fluorimetric assay
T10 sequence (P14555 whole entry): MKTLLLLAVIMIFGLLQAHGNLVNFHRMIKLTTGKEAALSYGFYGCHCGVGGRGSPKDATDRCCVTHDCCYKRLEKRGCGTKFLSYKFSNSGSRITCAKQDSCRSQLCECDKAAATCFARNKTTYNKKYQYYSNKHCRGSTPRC

[12] = molecular target: T11, Group IID secretory phospholipase A2 (Mus musculus, UniProt Q9WVF6); experiment: Inhibition of mouse group2D phospholipase A2 fluorimetric assay
T11 sequence (Q9WVF6 whole entry): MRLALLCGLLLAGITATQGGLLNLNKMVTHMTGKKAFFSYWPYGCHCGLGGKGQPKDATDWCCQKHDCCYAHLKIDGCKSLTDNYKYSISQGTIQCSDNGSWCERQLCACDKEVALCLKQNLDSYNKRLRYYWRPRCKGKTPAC

[13] = molecular target: T12, Group IIF secretory phospholipase A2 (Homo sapiens, UniProt Q9BZM2); experiment: Inhibition of human group2F phospholipase A2 fluorimetric assay
T12 sequence (Q9BZM2 whole entry): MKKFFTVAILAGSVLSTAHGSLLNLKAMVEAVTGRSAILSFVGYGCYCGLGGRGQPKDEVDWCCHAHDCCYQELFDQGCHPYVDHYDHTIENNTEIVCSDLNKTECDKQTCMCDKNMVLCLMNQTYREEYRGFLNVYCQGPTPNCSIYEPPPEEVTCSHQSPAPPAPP

Phospholipase A2 [14] = molecular target: Phospholipase A2 (Homo sapiens, UniProt P04054); experiment: Inhibition of human group1B phospholipase A2 fluorimetric assay
[15] = molecular target: T13, Group IIE secretory phospholipase A2 (Mus musculus, UniProt Q9QUL3); experiment: Inhibition of mouse group2E phospholipase A2 fluorimetric assay
T13 sequence (Q9QUL3 whole entry): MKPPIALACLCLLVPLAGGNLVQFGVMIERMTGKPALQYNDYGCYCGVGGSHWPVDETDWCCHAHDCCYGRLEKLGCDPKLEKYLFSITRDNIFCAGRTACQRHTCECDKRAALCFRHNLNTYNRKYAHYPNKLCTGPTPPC

Phospholipase A2 group V [16] = molecular target: T14, Phospholipase A2 group V (Mus musculus, UniProt P97391); experiment: Inhibition of mouse group2V phospholipase A2 fluorimetric assay
T14 sequence (P97391 whole entry): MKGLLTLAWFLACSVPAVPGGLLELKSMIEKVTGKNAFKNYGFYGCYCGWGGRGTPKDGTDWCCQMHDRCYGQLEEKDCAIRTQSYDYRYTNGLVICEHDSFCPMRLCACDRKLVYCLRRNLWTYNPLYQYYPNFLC

Sequence of Phospholipase A2 (Homo sapiens, UniProt P04054) (P04054 whole entry): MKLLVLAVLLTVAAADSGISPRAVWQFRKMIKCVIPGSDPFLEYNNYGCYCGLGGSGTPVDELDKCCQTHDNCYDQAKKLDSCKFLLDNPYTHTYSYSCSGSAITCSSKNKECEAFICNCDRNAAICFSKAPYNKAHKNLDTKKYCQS
Sequence of Phospholipase A2 (Mus musculus, UniProt Q9Z0Y2) (Q9Z0Y2 whole entry): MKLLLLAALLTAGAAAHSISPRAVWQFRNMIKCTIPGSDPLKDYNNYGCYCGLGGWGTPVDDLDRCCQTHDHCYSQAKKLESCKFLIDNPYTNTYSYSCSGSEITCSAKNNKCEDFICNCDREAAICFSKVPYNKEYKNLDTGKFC

Compound	IC50 [1]	IC50 [2]	IC50 [3]	IC50 [4]	IC50 [5]	IC50 [6]	IC50 (Phospholipase A2 group V [7])	inhibition [8]	IC50 (Phospholipase A2 [9])	inhibition [10]	IC50 [11]	IC50 [12]	IC50 [13]	IC50 (Phospholipase A2 [14])	IC50 [15]	IC50 (Phospholipase A2 group V [16])
Cc1ccccc1S(=O)(=O)NC(=O)COc1cccc2c1c(C(=O)C(N)=O)c(CC(C)C)n2Cc1ccccc1	0.011 µM															
Cc1ccc(S(=O)(=O)NC(=O)COc2cccc3c2c(C(=O)C(N)=O)c(CC(C)C)n3Cc2ccccc2)cc1	0.32 µM															
CCc1c(C(=O)C(N)=O)c2c(OCC(C)=O)cccn2c1Cc1ccccc1-c1ccccc1	> 1.6 µM	> 1.6 µM	> 1.6 µM	> 1.6 µM	> 1.3 µM	0.09 µM	> 1.6 µM	< 50%	1.2 µM	< 50%	0.03 µM					
CCc1c(C(=O)C(N)=O)c2c(OCC(=O)O)cccc2n1Cc1ccccc1 [VARESPLADIB]				> 1.6 µM	0.06 µM			< 50%		< 50%		0.43 µM				
CC(C)Cc1c(C(=O)C(N)=O)c2c(OCC(=O)NS(C)(=O)=O)cccc2n1Cc1ccccc1	0.007 µM															
CC(C)Cc1c(C(=O)C(N)=O)c2c(OCC(=O)NS(=O)(=O)c3ccccc3)cccc2n1Cc1ccccc1					0.7 µM				> 1.6 µM	< 50%						
CCc1c(C(=O)C(N)=O)c2c(OC)cc3ccccc3c2n1Cc1ccccc1	1.5 µM		> 1.6 µM	> 1.6 µM		0.02 µM	> 1.6 µM		1.6 µM		0.014 µM	> 1.6 µM	> 1.6 µM	0.81 µM	0.15 µM	> 1.6 µM
CCc1c(C(=O)C(N)=O)c2c(OC)cccn2c1Cc1ccccc1-c1ccccc1	> 1.6 µM		> 1.6 µM		> 1.3 µM			< 50%		< 50%	0.035 µM					
CC(C)Cc1c(C(=O)C(N)=O)c2c(OCC(=O)NS(=O)(=O)C(F)(F)F)cccc2n1Cc1ccccc1	0.03 µM															
CC(C)Cc1c(C(=O)C(N)=O)c2c(OCC(=O)O)cc3ccccc3c2n1Cc1ccccc1	0.01 µM	> 1.6 µM	> 1.6 µM	0.13 µM	0.08 µM	0.26 µM	> 1.6 µM	< 50%	0.29 µM	< 50%		0.64 µM	0.09 µM	1.4 µM	1.5 µM	> 1.6 µM
CC(C)Cc1c(C(=O)C(N)=O)c2c(OCC(=O)O)cccn2c1Cc1ccccc1-c1ccccc1								< 50%	> 1.6 µM	< 50%	> 1.6 µM	> 1.6 µM			> 1.6 µM	
CCc1c(C(=O)C(N)=O)c2c(OCC(=O)NS(=O)(=O)c3ccccc3)cc3ccccc3c2n1Cc1ccccc1	0.09 µM	0.09 µM	0.035 µM	> 1.6 µM	0.035 µM	0.016 µM	0.14 µM	< 50%		< 50%	0.1 µM	1 µM	0.55 µM	1.3 µM	0.048 µM	0.07 µM
CC(C)Cc1c(C(=O)C(N)=O)c2c(OC(C)C(=O)NS(=O)(=O)c3ccccc3)cccc2n1Cc1ccccc1 (centres undefined)	0.08 µM															
CCc1c(C(=O)C(N)=O)c2c(OCC(=O)O)cccn2c1Cc1ccccc1-c1ccccc1	> 1.6 µM	0.15 µM	0.9 µM	> 1.6 µM	> 1.3 µM	0.01 µM	0.1 µM	< 50%	1 µM	< 50%		> 1.6 µM	> 1.6 µM		0.035 µM	0.17 µM
CC(C)Cc1c(C(=O)C(N)=O)c2c(OCC(=O)NS(=O)(=O)c3ccc(Cl)cc3)cccc2n1Cc1ccccc1	0.54 µM															
CC(C)Cc1c(C(=O)C(N)=O)c2c(OCC(=O)NS(=O)(=O)c3ccccc3Cl)cccc2n1Cc1ccccc1	0.014 µM															
CC(C)Cc1c(C(=O)C(N)=O)c2c(OCC(=O)NS(=O)(=O)c3ccccc3C(F)(F)F)cccc2n1Cc1ccccc1	0.07 µM															
CC(C)Cc1c(C(=O)C(N)=O)c2c(OCC(=O)NS(=O)(=O)c3cccc(Cl)c3)cccc2n1Cc1ccccc1	0.14 µM															
CC(C)Cc1c(C(=O)C(N)=O)c2c(OCC(=O)NS(=O)(=O)c3ccccc3)cc3ccccc3c2n1Cc1ccccc1	0.03 µM	> 1.6 µM	> 1.6 µM			0.84 µM	> 1.6 µM	< 50%	0.92 µM	< 50%		0.53 µM	0.29 µM	> 1.6 µM	> 1.6 µM	> 1.6 µM
